Published values from different studies.
Cell line: HeLa
Read-out: cell growth or viability

Compound	assay	setting	IC50
CC1NC(=O)C(C(=O)NC(C(=O)NC2C(=O)N3C2SC(C)(C)C3C(=O)O)c2ccccc2)=C1O (stereo not drawn)	ATP luminescence	48 h	106 µg/mL
COc1ccc(-c2cc(=O)c3c(OC)cc(C)c(-c4c(C)cc(OC)c5c(=O)cc(-c6ccc(OC)cc6)oc45)c3o2)cc1	MTT	48 h	41.4 µM
CC1(C)SC2C(NC(=O)C(NC(=O)C3=C(O)C(Cc4ccc(F)cc4)NC3=O)c3ccccc3)C(=O)N2C1C(=O)O (stereo not drawn)	ATP luminescence	48 h	123 µg/mL
NCCOc1cc(NC(=O)c2cc(OCc3c[nH]nn3)cc(C(=O)Nc3cc(OCCN)c4ccccc4n3)n2)nc2ccccc12	ATP luminescence	72 h	7.7 µM
COC(=O)CN=c1scc(-c2ccccc2)n1-c1ccc(Cl)cc1	MTT	72 h	17 µM
O=C(Nc1cc(OCCN2CCCC2)c2ccccc2n1)c1cc(Cl)cc(C(=O)Nc2cc(OCCN3CCCC3)c3ccccc3n2)n1	ATP luminescence	72 h	4.7 µM
O=C(O)CN1c2ccccc2Sc2ccccc21	MTS	–	13.2 µM
Brc1ccc(C#CC#Cc2ccc(Br)cc2)cc1	MTT	24 h	16.3 µg/mL
NCCOc1cc(C(=O)Nc2cc(OCCN3CCCC3)c3ccccc3n2)nc(C(=O)Nc2cc(OCCN3CCCC3)c3ccccc3n2)c1	ATP luminescence	72 h	0.3 µM
COc1ccccc1C(=O)c1cc2c(-c3ccccc3)c(O)ccc2o1	–	–	24 µM
COc1cccc2c1C(=O)c1c(O)c3c(c(O)c1C2=O)C[C@@](O)(C(=O)CO)C[C@@H]3O[C@H]1C[C@H](N)[C@H](O)[C@H](C)O1	MTT	48 h	0.18 µM
CC(C)CC1NC(=O)C(C(=O)NC(C(=O)NC2C(=O)N3C2SC(C)(C)C3C(=O)O)c2ccccc2)=C1O (stereo not drawn)	ATP luminescence	48 h	69.1 µg/mL
Nc1ccc(C#CC#Cc2ccc(N)cc2)cc1	MTT	24 h	91.2 µg/mL
O=C(CCc1cccc2c1B(O)OC2)Nc1ccc(-c2ccccc2)cc1	ATP luminescence	72 h	> 31.6 µM
O=C(c1ccccc1)c1cc2c(-c3ccccc3)c(O)ccc2o1	–	–	35 µM
CC1(C)SC2C(NC(=O)C(NC(=O)C3=C(O)C(Cc4ccsc4)NC3=O)c3ccccc3)C(=O)N2C1C(=O)O (stereo not drawn)	ATP luminescence	48 h	58.9 µg/mL
COc1cccc(-c2cccc(NC(=O)CCc3cccc4c3B(O)OC4)c2)c1	ATP luminescence	72 h	1.05 µM
Clc1ccnc2c1ccc1c(Cl)ccnc12	MTT	48 h	> 50 µM
COC(=O)CN=c1scc(-c2ccccc2)n1-c1ccccc1OC	MTT	72 h	2.97 µM
COC1=C2C[C@@H](C)C[C@H](OC)[C@H](O)[C@@H](C)/C=C(\C)[C@H](OC(N)=O)[C@@H](OC)/C=C\C=C(/C)C(=O)NC(=CC1=O)C2=O	MTT	–	0.651 µM
COc1cc(OC)c2c(=O)cc(-c3ccccc3)oc2c1-c1c(OC)cc(OC)c2c(=O)cc(-c3ccccc3)oc12	MTT	48 h	22.1 µM
COc1cccc2c1C(=O)c1c(O)c3c(c(O)c1C2=O)C[C@@](O)(C(=O)CO)C[C@@H]3O[C@H]1C[C@H](N)[C@H](O)[C@H](C)O1	MTT	24 h	1.2 µM
COc1cccc2c1C(=O)c1c(O)c3c(c(O)c1C2=O)C[C@@](O)(C(=O)CO)C[C@@H]3O[C@H]1C[C@H](N)[C@H](O)[C@H](C)O1	MTT	72 h	3.62 µM

Compound	assay	setting	IC50
COc1cc(OC)c2c(=O)cc(-c3ccc(C(F)(F)F)cc3)oc2c1-c1c(OC)cc(OC)c2c(=O)cc(-c3ccc(C(F)(F)F)cc3)oc12	MTT	48 h	> 100 µM
CN(C)CCCOc1cc(NC(=O)c2cccc(C(=O)Nc3cc(OCCCN(C)C)c4ccccc4n3)n2)nc2ccccc12	ATP luminescence	72 h	3 µM
C[C@H](O)C(=O)CCCCCCC(=O)Nc1cccc(-c2cn(-c3ccccc3)nn2)c1	XTT	–	115 µM
CC1(C)SC2C(NC(=O)C(NC(=O)C3=C(O)C(Cc4ccccc4)NC3=O)c3ccccc3)C(=O)N2C1C(=O)O (stereo not drawn)	ATP luminescence	48 h	122 µg/mL
COc1ccc(-c2cc(=O)c3c(OC)cc(C)cc3o2)cc1	MTT	48 h	28.4 µM
O=C(Cn1ccnc1[N+](=O)[O-])NCc1ccccc1	–	–	> 380 µM
c1ccc(-c2ccccn2)nc1	MTT	48 h	> 50 µM
COc1cc(C)cc2oc(-c3ccc(Br)cc3)cc(=O)c12	MTT	48 h	> 100 µM
CCOC(=O)C#CC#CC(=O)OCC	MTT	24 h	13.2 µg/mL
COc1ccc(C(=O)c2cc3c(-c4ccccc4)c(O)ccc3o2)cc1	–	–	0.51 µM
NCCCOc1cc(NC(=O)c2cc(OCCN)cc(C(=O)Nc3cc(OCCCN)c4ccccc4n3)n2)nc2ccccc12	ATP luminescence	72 h	13.7 µM
C(C#Cc1ccccc1)#Cc1ccccc1	MTT	24 h	3.77 µg/mL
CC(=O)O[C@H]1C(=O)[C@@]2(C)[C@H]([C@H](OC(=O)c3ccccc3)[C@]3(O)C[C@H](OC(=O)[C@H](O)[C@@H](NC(=O)c4ccccc4)c4ccccc4)C(C)=C1C3(C)C)[C@]1(OC(C)=O)CO[C@@H]1C[C@@H]2O	MTT	72 h	< 2 µM
O=C(/C=C/c1cccc2c1B(O)OC2)Nc1ccccc1	ATP luminescence	72 h	> 31.6 µM
NCCOc1cc(NC(=O)c2cc(OCc3ccc(F)cc3)cc(C(=O)Nc3cc(OCCN)c4ccccc4n3)n2)nc2ccccc12	ATP luminescence	72 h	9.6 µM
COc1cc(C)cc2oc(-c3ccccc3)cc(=O)c12	MTT	48 h	82.5 µM
COc1cccc(C(=O)O[C@@H]2CN3Cc4c(cc5c(c4OC)OCO5)[C@@]24C=C[C@H](OC)C[C@@H]34)c1	WST-1	48 h	> 10 µM
COc1cc(OC)c2c(=O)cc(-c3ccc(N(C)C)cc3)oc2c1	MTT	48 h	55.7 µM
NCCCOc1cc(NC(=O)c2cc(Cl)cc(C(=O)Nc3cc(OCCCN)c4ccccc4n3)n2)nc2ccccc12	ATP luminescence	72 h	0.7 µM
COc1ccnc(-c2cc(OC)ccn2)c1	MTT	48 h	> 50 µM
COc1cc(C)c(-c2c(C)cc(OC)c3c(=O)cc(-c4ccc(C(F)(F)F)cc4)oc23)c2oc(-c3ccc(C(F)(F)F)cc3)cc(=O)c12	MTT	48 h	> 100 µM
CC(=O)O[C@H](C)C(=O)CCCCC[C@@H]1NC(=O)[C@H]2CCCN2C(=O)[C@H](Cc2ccccc2)NC(=O)C(C)(C)NC1=O	XTT	–	0.119 µM
